Fewer inactive variants are shown than the library holds.

We go through 27 variants from the RNAGym collection of RNA variant scans (doi:10.1101/gad.245936.114).

To fix the notation:
B1: tRNA (parent)
chain: CUCUCGGUAGCCAAGUUGGUUUAAGGCGCAAGACUUUAAUUUAUCACUACGAAAUCUUGAGAUCGGGCGUUCGACUCGCCCCCGGGAGAUUUUUUCCUCGAGCAA

This series covers variants of B1. The series can be described thus: nonsense suppression (GFP-seq) (ratio to wild type); higher = more function; SUP4oc tRNA, yeast GFP reporter sort-seq. Summed up: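 Raffinose/galactose medium with 80 mg/L adenine was used to grow yeast carrying genome-integrated tRNA variants (~3% random-mutation library), RFP, and a galactose-driven GFP ochre reporter. Cells went into GFP/RFP bins, which were Illumina-sequenced, and variants with ≥100 reads and ≥30 cells were scored. Nonsense suppression (GFPSEQ) is the per-bin median GFP/RFP weighted by estimated cell share and expressed relative to the unmutated parent tRNA.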
As for CUUUCGGUAGCCAAGUUGGUCUAAGGCGCAAGACUUUAAUUUAUCACUACGAAAUCUUGAAAUCGGGCGUUCGACUCGCCCCCGGGAGAUUUUUUCCUCGAGCAA [C3U U21C G61A], the nonsense suppression was 0.206.

Take CUUUCGGUAGCCAAGUUGGUUUAAGGCGCAAGACUUUAAUUUAUCACUACGAAAUCUUGAGAUCGCGCGUUCGACUCGCCCCCGGGAGAUUUUUUCCUCGAGCAA [C3U G66C]: the nonsense suppression turned out to be 0.0288.

In the case of CUUUCGGUAGCCAAGUUGGUUUAAGCCACAAGACUUUAAUUUAUCACUACGAAAUCUUGAGAUCGGGCGUUCGACUCGCCCCCGGGAGAUUUUUUCCUCGAGCAA [C3U G26C G28A], the nonsense suppression was at most 0.026.

As for CUUUCGGUAGCCAAGUUGGUUUAAGGCGCAAGACUUUAAUUUAUCACUACGAAAUCUUGAGAUCGGGCGUUCGACUCACCCCCGGGAGAUUUUUUCCUCGAGCAA [C3U G78A], the nonsense suppression stood at 0.0608.

In the case of CUUUCGGUAGCCAAGUUGGGUUAAGGCGCAAGACUUUAAUUUAUCACUACGAAAUCUUGAGAUCGGGCGUUCGACUCGCCCCCGAGAGAUUUUUUCCUCGAGCAA [C3U U20G G85A], the nonsense suppression was determined as 0.214.

On to CUUUCGGUAGCCAAGUAGGUUUAAGGCGCAAGACUUUAAUUUAUCACUACGAAAUCUUGAGAUCGGGCGUUCGACUCGCCCCCGGGAGAUUUUUUCCUCGAGCAA [C3U U17A], for which the nonsense suppression came out at 0.194.

Take CUUUCGGUAGCCAAGUUGGUUUAAGGCGCAAGACUUUAAUUUAUCACUACGAAAUCUUGAGAUCGGGCGUUCGACUCGCUCCCGGGAGAUUUUUUCCUCGAGCAA [C3U C80U]: the nonsense suppression was determined as 0.0737.

For the variant CUUUCGGUAGCCAAGUUGGUUAAAGGCGCAAGACUUUAAUUUAUCACUACGAAAUCUUGAGAUCGGGCGUUCGACUCGCCCCCGGGAGAUUUUUUCCUCGAGCAA [C3U U22A], the nonsense suppression was 0.169.

On to CUUUCGGUAGCCAAGUUGGUUCAAGGCGCAAGACUUUAAUUUAUCACUACGAAAUCUUGAGAUCGGGCGUUCGACUCGCCCCCGGGAGAUUUUUUCCUCGAGCAA [C3U U22C], for which the nonsense suppression was 0.304.

Regarding CUUUCCGUUGCCGAGUUGGUUUGAGGCGCAAGACUUUAAUUUAUCACUACGAAAUCUUGGGAUCGGGCCUUCGACUCGCCCCCGGGAGAUUUUUUCCUCGAGCAA [C3U G6C A9U A13G A23G A60G G69C], the nonsense suppression is at most 0.026.

Regarding CUUUCGGUAGCCAAGUUGGUUUAAGGCGGAAGACUUUAAUUUAUCACUACGAAAUCUUGAGAUCGGGCGUUCGACUCGCCCCGGGGACAUUUUUUCCUCGAGCAA [C3U C29G C83G G88C], the nonsense suppression was 0.993.

Consider CUUUCGGUAGCCAAGUUGGUUUAAGGCGCAAGACUUUAAUUUAUCACUACGAAAUCUUGAGAUCGGGUGUUCGACUCGCCCCCGGGAGAUUUUUUCCUCGAGCAA [C3U C68U], for which the nonsense suppression was 0.201.

For CUUUCGGUAACCAAGUUGGUUUAAGGCGCAAGACUUUAAUUUAUCACUACGAAAUCUUGAGAUCGGGCGUUCGACUCGCCCCCGGGAGAUUUUUUCCUCGAGCAA [C3U G10A], the nonsense suppression came to 0.0262.

For the variant CUUUCGGUAGCCAAGUUGGUUUAAGGCGCAAGAUUUUAAUUUAUCACUACGAAAUCUUGAGAUCGGGCGUUCGACUCGCCCCCGGGAGAUUUUUUCCUCGAGCAA [C3U C34U], the nonsense suppression was at most 0.026.

Consider CUUUCGGUAGCUAAGUUGGUUUAAGGCGCAAGACUUUAAUUUAUCACUACGAAAUCUUGAGAUCGGGCGUUCGACUCGCCCGCGGGAGAUUUUUUCCUCGAGCAA [C3U C12U C82G], for which the nonsense suppression was at most 0.026.

Consider CUUCCGGUAGCCAAGUUGGUUUAAGGCGCAAGACUUUAAUUUAUCACUACGAAAUCUUGAGAUCGGGCGUUCGACUCGCCCCCGGGAGAUUUUUUCCUCGAGCAA [C3U U4C], for which the nonsense suppression is 0.859.

Turning to CUUUCGGUAGCCAAGUUGGUUUAAGGCGCAAGACUUUAAUUUAUCACUACGAAAUCUUGAGAUCGGGCGUUCGACUCGCCCCCGGGAGCUUUUUUCCUCGAGCAA [C3U A89C], the nonsense suppression is 0.0874.

For CUUUCGGUAGCCAAGUUGGUUUAAGGCGCAAGACUUUAAUUUAUCACUACGAAAUCUUGAGAUCGGGCGUUCGACUCGCCCCCGGAAGAUUUUUUCCUCGAGCAA [C3U G86A], the nonsense suppression was found to be 1.07.

As to CUUUCUGUAGCCAAGUUGGUUGAAGGCGCAAGACUUUAAUUUAUCACUACGAAAUCUUGAGAUCGGGCGUUCGACUCGCCGCCGGGAGAUUUUUUCCUCGAGCAA [C3U G6U U22G C81G], the nonsense suppression was at most 0.026.

In the case of CUUUCGGUACCCAAGUGGGUUAAACGCGCAAGACUUUAAUUUAUCACUACGAAAUCUUGAGAUCGGGCGUUCGACUCGCCCCCGGGAGAUUUUUUCCUCGAGCAA [C3U G10C U17G U22A G25C], the nonsense suppression was at most 0.026.

For CUUUCGGUAGCCAAGUUGGUUUAAGGCGCAAAACUUUAAUUUAUCACUACGAAAUCUUGAGAUCGGUCCUUCGACUCGCCCCCGGGAGAUUUUUUCCUCGAGCAA [C3U G32A G67U G69C], the nonsense suppression is at most 0.026.

CUUUCGGUAGCCAAGUUGGUUUAAGGGGCAAGACUUUAAUUUAUCACUACGAAAUCUUGAGAUCGGGCGUUCGACUCGCCCCCGGGAGAUUUUUUCCUCGAGCAA [C3U C27G]: the nonsense suppression stood at 0.0543.

As for CUUUCGAUAGCCAAGUGGGUUUAAGGCGCAAGACUUUAAUUUAUCACUACGAAAUCUUGAGAUCGGGCGUUCGACUCGCCCCCGGGAGAUUUUUUCCUCGAGCAA [C3U G7A U17G], the nonsense suppression is at most 0.026.

Regarding CUUUCGGUAGCCAAGUUGGUUUAAGGCGCAAGACUUUAAUUUAUCACUACGAAAUCUUGUGAUCGGGCGUUCGACUCGCCCCCGGGAGAUUUUUUCCUCGAGCAA [C3U A60U], the nonsense suppression is 0.55.

As to CUUUCGGUAGCCAAGUUGGUUUAAGGCGCAAGACUUUAAUUUAUCACUACGAAAUCUUGAAAUCGGGCGUUCGACUCGCCCCCGGGAGAUUUUUUCCUCGAGCAA [C3U G61A], the nonsense suppression turned out to be 0.198.

Take CUUUCGGUAGCCAAGUUGGUUUAAGGCGCAAGACUUUAAUUUAUCACUACGAAAUCUUGACAUCGGGCGUUCGACUCGCCCCCGGGAGAUUUUUUCCUCGAGCAA [C3U G61C]: the nonsense suppression came out at 0.164.

CUUUCGGCAGCCAAGUUGGUUUAAGGCGCAAGACUUUAAUUUAUCACUACGAAAUCUUGAGAUCGGGCGUUCGACUCGCCCCCGGGAGAUUUUUUCCUCGAGCAA [C3U U8C]: the nonsense suppression was 0.0916.
